From PubChem BioAssay
Rows were chosen to be rich in hits. Some 4.5% of all compounds tested hit in one or more screens of this group.
MrgX1 antag – human MrgX1 receptor antagonism, primary screen | Q96LB2 | MRGX1-HEK293 calcium flux, Fluo-4, BAM8-22 antagonism; hits give low values | B-score at 10 µM | hit rate 1.3% among 310,000;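 active = calcium-response B-score plate-corrected more than 3 library SD below zero, starting fluorescence within 5 deviations, no agonist response on first addition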;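 note: peak minus trough fluorescence over baseline after final BAM8-22 challenge near maximal dose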
Target sequence (Q96LB2 whole entry, looked up): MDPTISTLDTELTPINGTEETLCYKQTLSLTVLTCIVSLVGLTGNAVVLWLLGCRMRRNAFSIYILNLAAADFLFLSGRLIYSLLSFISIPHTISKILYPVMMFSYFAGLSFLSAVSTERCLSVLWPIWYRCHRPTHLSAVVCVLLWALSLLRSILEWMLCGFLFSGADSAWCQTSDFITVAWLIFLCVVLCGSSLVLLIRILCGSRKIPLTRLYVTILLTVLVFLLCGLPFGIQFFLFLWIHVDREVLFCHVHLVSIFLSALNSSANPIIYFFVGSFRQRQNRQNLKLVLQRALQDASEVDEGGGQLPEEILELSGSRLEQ
MrgX1 allo act – allosterically activates human MrgX1 receptor signaling | Q96LB2 | MrgX1-HEK293, Fluo-4 calcium flux, FDSS; hits give high values | B-score at 10 µM | hit rate 0.63% among 310,000 | AID 588675;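 active = plate-corrected calcium response at least 3 library SD above typical, normal starting fluorescence, not activating the receptor alone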;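 note: compound read alongside a low EC10 to EC30 dose of BAM8-22 agonist; peak minus trough fluorescence over baseline measured at the second addition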
PHOSPHO1 block – inhibitors of human PHOSPHO1 phosphatase | Q8TCT1 | recombinant PHOSPHO1, absorbance phosphatase assay | inhibition, % at 13.3 µM | hit rate 1.1% among 290,000 | AID 1565; in the data active = inhibition above about 60%
RGS4 pot – potentiators or activators of RGS4; HEK293 M3R/inducible RGS4, carbachol calcium flux Fluo4; hits give low values; B-score at 10 µM; hit rate 0.92% among 310,000;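 active = B-score of the integrated calcium signal more than 4 SD below the library mean, with starting fluorescence not abnormally high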;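 note: negative B-score means reduced calcium response which marks RGS4 activation or potentiation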
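Also added: carbachol at ECmax as muscarinic agonist stimulus; Assay system: HEK293 cells with stable M3R and inducible RGS4; Timing: overnight RGS4 induction, 30 min dye load 37 °C, 20 min compound RT; Measured by: Fluo4-AM (2 µM) calcium-flux fluorescence, kinetic read.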
RGS4 block – human RGS4 inhibition | P49798 | B-score at 10 µM | HEK293 M3R/RGS4 inducible, Fluo-4 calcium flux; hits give high values; triggered by carbachol at its EC20 | hit rate 0.45% among 310,000;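 active = B-score, a plate-corrected calcium signal, over three deviations above library mean, with baseline fluorescence within five deviations of library mean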;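 note: RGS4 expression induced by doxycycline in cells with stable M3 receptor; B-score is computed from the integrated fluorescence ratio over baseline after carbachol; higher B-score means a larger calcium signal and so more RGS4 inhibition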
MrgX1 agonist – activates human MrgX1 receptor signaling. Q96LB2. MrgX1-HEK293 cells, Fluo-4 calcium fluorescence, agonist mode; hits give high values. B-score at 10 µM. hit rate 0.44% among 310,000;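 active = calcium response B-score plate-corrected fluorescence ratio at least 3 library SD, with starting fluorescence B-score inside 5 SD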
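Material: MrgX1-expressing HEK293 cells; input: 15,000 cells per well; doses: test compound given as first of three sequential additions; schedule: overnight plating before 1 h dye loading; technique: Fluo-4 NW calcium-flux fluorescence, kinetic read; evaluation: baseline-normalised fluorescence change ratio, B-scored; control set: plate-wise positive and negative controls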
RGS4 activ val – confirmation of RGS4 activators; HEK293 M3R/RGS4 inducible, carbachol calcium flux Fluo4; shares compounds with RGS4 pot; hit rate 89% among 1,100; inhibition, % at 10 µM;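 active = inhibition above 3 SD of the buffer control wells, cut at about 41% in these data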;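 note: signal is the integrated peak-minus-minimum Fluo4 fluorescence over baseline ratio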
M3R Ca counter – activity in cells without induced RGS4 expression; hit rate 82% among 1,100; inhibition, % at 10 µM; HEK293 M3R non-induced RGS4, Fluo4 calcium flux; after carbachol challenge at its EC90; shares compounds with RGS4 pot;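 active = inhibition exceeding 3 SD of buffer-only control wells, cut at about 26% in these data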;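 note: percent drop in integrated peak-minus-baseline over baseline Fluo4 ratio after carbachol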
Active calls of the source: *; i = inactive; nt = no result given.

SMILES	MrgX1 antag	MrgX1 allo act	PHOSPHO1 block	RGS4 pot	RGS4 block	MrgX1 agonist	RGS4 activ val	M3R Ca counter
Cc1nc2c(o1)CCc1ccccc1C2N1CCN(C)CC1 (stereo not drawn)	i	i	9	-11*	i	i	95*	91*
CCN(Cc1ccccc1)C(=O)CN1C(=O)COc2ccc(S(=O)(=O)N3CCCCCC3)cc21	i	i	22	i	i	i	nt	nt
CCc1cc2c(=O)n(-c3ccc(C)cc3)cnc2s1	i	i	-2	i	i	i	nt	nt
CN(C)CC[C@@H](c1ccc(Cl)cc1)c1ccccn1	i	i	nt	-13*	i	i	57*	0
COC(=O)c1cc2ccsc2n1Cc1nc(-c2ccc(OC)cc2)oc1C	i	i	27	-11*	i	i	92*	79*
O=S(=O)(c1ccccc1)c1nc(-c2ccccc2)oc1N1CCCC1	i	i	47	i	i	i	nt	nt
N#CC1=C(N)OC2=C(C(=O)CC(c3ccccc3)C2)C1c1ccc2c(c1)OCO2 (stereo not drawn)	i	i	-12	-8.2*	i	i	92*	68*
CCOC(=O)c1cc(NC(=O)Cc2ccc(S(=O)(=O)N3CCOCC3)s2)cc(C(=O)OCC)c1	i	i	nt	-8*	i	i	64*	36*
COc1ccc(N2CCN(c3ncnc4scc(-c5ccc(C)cc5)c34)CC2)cc1	i	i	10	-7.9*	i	i	0	0
CCNC(=S)NNC(=O)c1csc2ccccc12	i	i	-130	i	i	i	nt	nt
Cc1cc(/C=N/n2cnnc2)c(C)n1-c1ccccc1	i	i	-57	i	i	i	nt	nt
CC(C)=CCc1c(O)cc(O)c2c1OC(c1ccc(O)cc1)CC2=O (stereo not drawn)	i	i	nt	-9.9*	i	i	90*	86*
CNC(=S)N/N=C1\C(=O)c2cccc3cccc1c23	i	i	-14	-7.8*	i	i	0	0
N#Cc1ccccc1OCC(=O)Nc1ccccc1C(=O)NC1CC1	i	i	nt	i	i	i	nt	nt
c1ccc2c(c1)CCc1ccccc1C2=C1CCNCC1	i	i	nt	-12*	i	i	94*	94*
CCC[C@H](N[C@@H](C)C(=O)N1[C@H](C(=O)O)C[C@@H]2CCCC[C@@H]21)C(=O)OCC	i	i	nt	nt	nt	i	nt	nt
COc1ccc(NC(=O)c2sc3nc(C)nc(N4CCN(c5ccccn5)CC4)c3c2C)cc1Cl	i	i	12	i	i	i	nt	nt
CCCCn1c(N)c(N(CCOC)C(=O)CSCc2ccccc2C)c(=O)[nH]c1=O	i	i	nt	i	i	i	nt	nt
COc1cccc(NC(=O)CCC2CCN(C(=O)c3scnc3C)CC2)c1	i	i	15	i	i	i	nt	nt
CCN(CC)CCCNc1oc(-c2ccccc2[N+](=O)[O-])nc1C#N	i	i	24	i	i	i	nt	nt
CC1=NNC(=O)C1C(c1ccc(Cl)cc1)C(C#N)C#N (stereo not drawn)	i	i	16	i	i	i	nt	nt
CC(=O)c1cccc(NC(=O)Cn2cnc(S(=O)(=O)N3CCC(C)CC3)c2)c1	i	i	38	i	i	i	nt	nt
Cc1csc(NC(=O)c2c(O)c3c(n(CC(C)C)c2=O)CCCC3)n1	i	i	17	-8.9*	i	i	57*	0
Cc1oc(S(=O)(=O)N2CCCCC2)cc1NC(=O)Nc1ccc(Cl)cc1	i	i	8	i	i	i	nt	nt
